Most compounds without a hit are left out; they make up all but 3.5% or so of the library.
PRMT1 FP inh – PRMT1 (human) inhibition, primary screen; recombinant PRMT1, activity-based probe fluorescence polarization; inhibition, % at 2.79 µM; 1.3% of 370,000 active;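 active = inhibition above about 21% made by adding two undisclosed values, limit read from the data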
Target sequence (Q99873 whole entry, looked up): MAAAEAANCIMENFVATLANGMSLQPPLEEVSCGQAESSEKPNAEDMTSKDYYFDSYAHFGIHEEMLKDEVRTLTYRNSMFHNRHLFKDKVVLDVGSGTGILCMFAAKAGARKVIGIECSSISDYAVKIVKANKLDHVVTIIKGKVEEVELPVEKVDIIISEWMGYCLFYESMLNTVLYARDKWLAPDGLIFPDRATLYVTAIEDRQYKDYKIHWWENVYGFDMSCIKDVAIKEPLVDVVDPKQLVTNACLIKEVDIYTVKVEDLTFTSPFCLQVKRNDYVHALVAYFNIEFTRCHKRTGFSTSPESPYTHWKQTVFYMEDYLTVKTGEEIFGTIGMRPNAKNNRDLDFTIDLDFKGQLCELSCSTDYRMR
SIAE inh – blocks human sialic acid acetylesterase; SIAE FP-Rh probe binding, fluorescence polarization; inhibition, % at 9.66 µM; 0.69% of 370,000 active; AID 1053197;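 active = inhibition above a cutoff: mean of compounds within the control limits plus 3 SD of those, cut at about 17% in these data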;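 also: 0% = plate median of compound wells and 100% = probe without SIAE protein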
TCR-CD3 inh – human TCR-CD3 binding inhibition; inhibition, % at 9.4 µM; TAMRA-labeled TCR probe fluorescence, biochemical; 0.37% of 360,000 active;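 also: recombinant mutant TCR 2C K166C tagged with TAMRA read by polarization; 0% = receptor in buffer alone and 100% = receptor with positive control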
ABHD4 inh – ABHD4 (mouse) inhibition, primary FP screen; purified mABHD4, FP-Rh probe fluorescence polarization; 0.54% of 370,000 active; inhibition, % at 8.92 µM;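 active = inhibition exceeding the mean over every tested compound plus 3 SD, cut at about 30% in these data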;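 also: 0% = plate median of compound wells and 100% = S159A mutant with DMSO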
Target sequence (Q8VD66 whole entry, looked up): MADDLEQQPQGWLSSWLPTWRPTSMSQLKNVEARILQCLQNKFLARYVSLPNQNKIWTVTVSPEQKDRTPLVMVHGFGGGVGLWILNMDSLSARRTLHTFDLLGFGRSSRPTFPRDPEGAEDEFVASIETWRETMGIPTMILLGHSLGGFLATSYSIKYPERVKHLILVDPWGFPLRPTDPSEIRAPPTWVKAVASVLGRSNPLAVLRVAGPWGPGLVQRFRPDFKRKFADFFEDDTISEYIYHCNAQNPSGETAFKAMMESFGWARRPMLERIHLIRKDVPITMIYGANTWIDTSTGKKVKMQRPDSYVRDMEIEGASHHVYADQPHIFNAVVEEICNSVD
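assay system = mABHD4 protein | compound dosing = single nominal dose of 8.92 µM, 0.89% DMSO final | read-out basis = percent inhibition of probe binding, normalized to plate controls | schedule = Enzyme–compound pre-incubation 45 min, then probe 60 min, both 25 °C | detection = fluorescence polarization, excitation 525 nm, emission 598 nm, BODIPY TMR filters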
HTRA1 inhibitor – blocks human HTRA1 serine peptidase; 0.5% of 340,000 active; recombinant HTRA1, FP-rhodamine activity-based probe, fluorescence polarization; inhibition, % at 5.96 µM; Q92743; in the data active = inhibition above about 36%;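 also: 0% = enzyme with DMSO and 100% = wells lacking enzyme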
rCAG binder – binds r(CAG) RNA repeats. r(CAG) RNA repeat, TO-PRO-1 dye displacement fluorescence. inhibition, % at 3 µM. 1.3% of 370,000 active;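 active = inhibition above the plate cutoff, the mean of all test compounds on that plate plus 3 SD, cut at about 35% in these data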;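 also: 0% = DMSO alone and 100% = 100 µM mitoxantrone as full dye displacement; higher means more dye released from RNA so lower well fluorescence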
HTRA1 inh conf – confirmation of human HTRA1 inhibitors. AID 540248. recombinant HTRA1, FP-rhodamine activity-based probe, fluorescence polarization. 66% of 1,600 active. inhibition, % at 5.96 µM. shares compounds with HTRA1 inhibitor;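 active = mean inhibition over three repeats above a set limit taken from the earlier primary screen, cut at about 37% in these data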;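 also: 0% = HTRA1 with DMSO and 100% = wells lacking HTRA1; inhibitors block probe binding so polarization drops and inhibition rises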
BSA TAMRA ctr – counter-screen for TCR-CD3 interaction inhibitors: BSA probe. shares compounds with TCR-CD3 inh. TAMRA-labeled BSA probe fluorescence counterscreen. inhibition, % at 9.4 µM. 10% of 1,200 active; in the data active = inhibition above about 23%;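 also: 0% = buffer low control and 100% = reference high control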
TCR-CD3 conf – TCR-CD3 interaction inhibition, confirmation | 48% of 1,200 active | TAMRA-labeled TCR probe fluorescence binding assay | shares compounds with TCR-CD3 inh | inhibition, % at 9.4 µM
rCAG bind conf – r(CAG) RNA repeat binding, confirmation; 70% of 4,300 active; shares compounds with rCAG binder; TO-PRO-1 dye displacement fluorescence; inhibition, % at 3 µM;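 active = inhibition above a per-plate cutoff, the mean inhibition of sample wells plus 3 SD, cut at about 35% in these data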;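 also: loss of TO-PRO-1 fluorescence as compound displaces dye from 1x1 AA loop RNA; 0% = DMSO only wells and 100% = 100 µM mitoxantrone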
DNA CAG counter – DNA CAG dye complex inhibition counter-screen; shares compounds with rCAG binder; d(CAG) DNA oligo TO-PRO-1 dye displacement, fluorescence; inhibition, % at 3 µM; 94% of 4,300 active;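 active = inhibition above its plate's cutoff, the mean test-well inhibition plus 3 SD, cut at about 4.8% in these data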;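 also: 0% = DNA dye mix with DMSO and 100% = 100 µM mitoxantrone; hits displace the dye from DNA and so lower well fluorescence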
PRMT1 confirm – confirmation of human PRMT1 inhibitors. shares compounds with PRMT1 FP inh. recombinant His-PRMT1, activity-based probe fluorescence polarization. inhibition, % at 2.79 µM. 42% of 3,300 active;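 active = mean inhibition across replicates above the hit cutoff derived for the earlier primary screen, cut at about 22% in these data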
ABHD4 confirm – confirmation of mouse ABHD4 inhibitors. shares compounds with ABHD4 inh. 55% of 1,800 active. inhibition, % at 8.92 µM. AID 720658. purified mABHD4, FP-Rh probe fluorescence polarization;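 active = mean inhibition across replicates above the hit cutoff set in the primary screen, cut at about 30% in these data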;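 also: 0% = wild-type ABHD4 with DMSO and 100% = catalytically dead S159A mutant with DMSO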
Starred values were filed as active, the others as inactive; . = not tested or not shown. Rule as the data show it, unless noted: active = inhibition above about 19%; inactive = the rest.

SMILES	PRMT1 FP inh	SIAE inh	TCR-CD3 inh	ABHD4 inh	HTRA1 inhibitor	rCAG binder	HTRA1 inh conf	ABHD4 confirm	others
C/C(=N/NC(=O)c1cc(O)c(O)c(O)c1)c1ccc([N+](=O)[O-])cc1	16	13	55*	32*	76*	14	57*	26	BSA TAMRA ctr=-11;TCR-CD3 conf=36*
CN(Cc1ccccc1)C(=O)OCc1cn(Cc2ccccc2F)nn1	-2	1	.	-2	.	-2	.	.
O=C(CSc1ccccc1)NC1CCCCN(Cc2cccc(Cl)c2)C1=O (stereo not drawn)	-2	0	.	2	.	3	.	.
O=C(CNC(=O)c1ccccc1)OCN1C(=O)c2ccccc2C1=O	1	-2	-1	8	7	-1	.	.
O=c1cc2oc3cc(O)c(O)cc3c(-c3ccccc3[N+](=O)[O-])c-2cc1O	17	14	101*	53*	59*	30	68*	55*	BSA TAMRA ctr=-13;TCR-CD3 conf=83*
O=c1c(-c2ccc([N+](=O)[O-])cc2)coc2c(O)c(O)ccc12	38*	-2	16	42*	66*	8	68*	22
CCc1nnc(NS(=O)(=O)c2ccc(NC(=O)OC)cc2)s1	6	2	7	4	4	1	.	.
Cc1oc2c(O)c(O)ccc2c(=O)c1-c1ccc(Cl)cc1	13	-1	13	41*	69*	12	91*	25
Cc1ccc(S(=O)(=O)NC(=O)c2cc(C)n(CCCN3CCOCC3)c2C)cc1	-2	-1	7	-1	3	6	.	.
O=C(O)c1cccc(NC2=C(N3CCOCC3)C(=O)c3ccccc3C2=O)c1	-1	-3	-3	5	2	2	.	.
O=[N+]([O-])c1ccccc1NC(=S)N/N=C/c1ccc(O)c(O)c1	8	8	20*	51*	80*	37*	73*	36*	BSA TAMRA ctr=-16;TCR-CD3 conf=20*;rCAG bind conf=43*;DNA CAG counter=23*
CC1CCCC(C)N1/N=C/c1ccc(O)c(O)c1 (stereo not drawn)	7	6	23*	36*	43*	6	29	12	BSA TAMRA ctr=-1;TCR-CD3 conf=20*
COc1ccc(CNC(=O)c2nc(S(=O)(=O)Cc3ccccc3)ncc2Cl)cc1	19	4	-5	-5	-1	-3	.	.
COc1cc(/C=C2/C(=O)NN(c3ccc(Cl)c(Cl)c3)C2=O)cc([N+](=O)[O-])c1O	26*	-8	7	60*	38*	99*	42*	80*	rCAG bind conf=66*;DNA CAG counter=23*;PRMT1 confirm=16
Cc1ccc(S(=O)(=O)/N=C2\C=C(Nc3cccc(C(=O)O)c3)C(=O)c3ccccc32)cc1	2	4	0	33*	52*	47*	30	62*	rCAG bind conf=16;DNA CAG counter=4.7*
Cc1[nH]c2ccccc2c1SCC(=O)O	1	6	5	0	4	3	.	.
Cc1cc(C)c2c(=O)n3c(nc2c1)C(Cc1ccccc1)NC(=O)c1cc2ccccc2cc1-3 (stereo not drawn)	-4	-26	11	-9	-62	8	.	.
Cc1cc(C)cc(NC(=O)N2CCC(c3nc4ccc(Cl)cc4[nH]3)CC2)c1	-1	-7	.	-6	.	4	.	.
COC(=O)c1cc(-c2ccccc2)c(=O)n2c1CCC2	-5	-2	.	0	.	0	.	.
CCOC(=O)C1(C)C=C(Nc2ccc(O)cc2)C(=O)N1c1ccc(O)cc1 (stereo not drawn)	33*	16	40*	76*	55*	10	7	5	BSA TAMRA ctr=7;TCR-CD3 conf=9
CCOC(=O)Cc1csc(NC(=O)NC2(C(F)(F)F)Oc3cc(Cl)c(Cl)cc3O2)n1	9	-1	6	30*	37*	1	64*	13
CNc1ccc(Br)cc(C(=O)/C=C/c2cc(OC)ccc2OC)c1=O	26*	17*	16	38*	39*	43*	9	40*	rCAG bind conf=38*;DNA CAG counter=16*
O=C(Cc1ccc(Cl)c(Cl)c1)Nc1ccc(S(=O)(=O)Nc2ccon2)cc1	4	-10	.	-8	.	30	.	.
CCOc1ccccc1N1CCN(C2=C(NS(=O)(=O)c3cccs3)C(=O)c3ccccc3C2=O)CC1	-1	12	1	48*	63*	9	68*	62*
COP(=O)(O)C(COCCC(CC(C)C)NC(=O)OCc1ccccc1[N+](=O)[O-])NC(=O)OCc1ccccc1 (stereo not drawn)	1	1	.	-1	.	.	.	.
SMILES	PRMT1 FP inh	SIAE inh	TCR-CD3 inh	ABHD4 inh	HTRA1 inhibitor	rCAG binder	HTRA1 inh conf	ABHD4 confirm	others
COC(=O)C1=C2SC(C)C(=O)N2C(N)=C(C#N)C1c1ccc(OC)c(OC)c1 (stereo not drawn)	10	2	2	-5	-1	9	.	.
CCN(CC)c1ccc(N=C2C(=O)Nc3ccccc32)cc1	30*	15	-5	46*	63*	12	44*	51*
O=C(/C=C/c1ccc(O)c(O)c1)c1ccccc1O	6	-10	7	36*	60*	14	68*	27
COc1ccc(NC2=Nc3cccc4cccc2c34)cc1OC	1	6	-9	6	-7	-2	.	.
C=C1c2cccc(O)c2C(O)=C2C(=O)[C@]3(O)C(O)=C(C(N)=O)C(=O)[C@@H](N(C)C)[C@@H]3[C@@H](O)[C@H]12	52*	69*	52*	79*	53*	85*	30	26	BSA TAMRA ctr=-8;TCR-CD3 conf=4;rCAG bind conf=24;DNA CAG counter=9.8*;PRMT1 confirm=26*
Nc1scc2c(C(=O)N/N=C/c3ccc(Cl)cc3)nn(-c3ccccc3)c(=O)c12	22*	12	12	44*	41*	41*	-4	20	rCAG bind conf=25;DNA CAG counter=16*
CCCCCCCCCCCCCCCC[N+](C)(C)CC	-4	0	4	47*	61*	6	167*	60*
O=S(=O)(c1ccccc1)c1cc(O)ccc1O	5	3	5	2	5	0	.	.
O=[N+]([O-])c1ccc(N=Nc2c(Cl)cc(O)cc2Cl)cc1	1	26*	0	77*	67*	33	73*	85*
O=S1(=O)c2ccc(Br)cc2OC[C@@H](Cc2ccccc2)N1Cc1cn(Cc2ccc(C(F)(F)F)cc2)nn1	-1	3	.	-2	.	5	.	.

Screening data deposited in PubChem by The Scripps Research Institute Molecular Screening Center.
